ChEMBL document CHEMBL4219075, “Synthesis and evaluation of novel dolastatin 10 derivatives for versatile conjugations” (Bioorg Med Chem, 2018)
pIC50: −log10 of the molar value. The source made the active and inactive calls. The rule behind the calls is not given here. Non-standard residues stand in square brackets, D forms with d. Residues, ends and D or L forms follow the SMILES beside them. *: point of attachment. Dolaproine = CO[C@@H]([C@@H]1CCCN1)[C@@H](C)C(=O)O; Dil = CC[C@H](C)[C@H](NC)[C@@H](CC(=O)O)OC; X1 = C[C@@H](N*)[C@@H](O)c1ccccc1; NMeV = CN[C@H](C(=O)O)C(C)C

Assays:
[1] = tested on: A549; experiment: Cytotoxicity against human A549 cells after 2 days by cell titer 96 aqueous one solution based assay; type: functional; conditions: A549, 48 h
Procedure, shortened: (§1)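 Cells (DMEM + 10% heat-inactivated FBS for SKOV-3 and A549) seeded at about 5000−50000/well and held overnight at 37°C, 5% CO2. DMSO stocks were diluted into medium with 1% FBS and no folic acid. Compounds at various concentrations were added in triplicate and incubated 2 days. MTS reagent was added for 1–2 h, absorbance read at 490 nm, and percent survival calculated versus untreated wells.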

[2] = organism: Sus scrofa; experiment: Inhibition of porcine brain tubulin polymerization measured every minute for 60 mins by absorbance spectroscopic analysis
Procedure, shortened: (§2)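 Fluorescence-based HTS kit assay run with porcine brain tubulin at about 100 µg per well in general tubulin buffer. Compound at 3, 1 or 0.3 µM final, in duplicate, added at the start. Run at 37°C for 60 min, reading OD 360 nm (emission 450 nm) each minute. Polymerization compared with buffer-treated tubulin.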

[3] = tested on: SK-OV-3; experiment: Cytotoxicity against human SKOV3 cells after 2 days by cell titer 96 aqueous one solution based assay; type: functional; conditions: SK-OV-3, 48 h; procedure, shortened: as §1
[4] = Permeability of the compound at 200 umol/L after 5 hrs by PAMPA; type: ADME; conditions: read-out: permeability
Procedure, shortened: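 Compound solution in the donor (receiver-plate) wells; 20% MeOH in PBS in the pre-coated filter-plate wells. The assembly was incubated 5 h at room temperature. Donor and acceptor concentrations were measured by LC-MS. Permeability was calculated from filter area 0.3 cm², donor 0.32 mL, acceptor 0.2 mL, t = 18,000 s and equilibrium concentration.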

[5] = tested on: L1210; experiment: Cytotoxicity against mouse L1210 cells after 2 days by cell titer 96 aqueous one solution based assay; type: functional; conditions: L1210, 48 h
Procedure, shortened: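 Mouse L1210 leukemia cells in RPMI-1640 + 10% heat-inactivated FBS were seeded at about 5000−50000/well and incubated overnight at 37°C, 5% CO2. Compounds were diluted in RPMI with 1% FBS and no folic acid, added at various concentrations in triplicate, and incubated 2 days. MTS was added for 1–2 h, A490 read, and survival expressed relative to untreated controls.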

[6] = Ratio of IC50 for human SKOV3 cells to IC50 for porcine brain tubulin polymerization
[7] = organism: Sus scrofa; experiment: Inhibition of porcine brain tubulin polymerization at 0.3 to 3 uM measured every minute for 60 mins by absorbance spectroscopic analysis; procedure, shortened: as §2

| SMILES | pIC50 [1] | inhibition [2] | pIC50 [3] | Papp at 5 h, 200 µM [4] [×10⁻⁶ cm/s] | pIC50 [5] | Ratio IC50 [6] | inhibition [7] |
| --- | --- | --- | --- | --- | --- | --- | --- |
| CC[C@H](C)[C@@H]([C@@H](CC(=O)N1CCC[C@H]1[C@H](OC)[C@@H](C)C(=O)N[C@@H](Cc1ccccc1)c1nc(C(=O)NCCS)cs1)OC)N(C)C(=O)[C@@H](NC(=O)[C@H](C(C)C)N(C)C)C(C)C | 8.72 | Active | 9.36 | 1.1 | 7.51 | – | – |
| CC[C@H](C)[C@@H]([C@@H](CC(=O)N1CCC[C@H]1[C@H](OC)[C@@H](C)C(=O)N[C@@H](Cc1ccccc1)c1nc(C(=O)NCCO)cs1)OC)N(C)C(=O)[C@@H](NC(=O)[C@H](C(C)C)N(C)C)C(C)C | 8.77 | Active | 8.33 | 0.02 | 7.55 | – | – |
| CC[C@H](C)[C@@H]([C@@H](CC(=O)N1CCC[C@H]1[C@H](OC)[C@@H](C)C(=O)N[C@@H](Cc1ccccc1)c1nc(C(=O)NCCc2ccc(O)cc2)cs1)OC)N(C)C(=O)[C@@H](NC(=O)[C@H](C(C)C)N(C)C)C(C)C | 8.89 | Active | 9.43 | 0.36 | 8.25 | – | – |
| CC[C@H](C)[C@@H]([C@@H](CC(=O)N1CCC[C@H]1[C@H](OC)[C@@H](C)C(=O)N[C@@H](Cc1ccccc1)c1nc(C(=O)N(C)CCS)cs1)OC)N(C)C(=O)[C@@H](NC(=O)[C@H](C(C)C)N(C)C)C(C)C | 8.92 | Active | 8.96 | 1.1 | 8.15 | – | – |
| CC[C@H](C)[C@@H]([C@@H](CC(=O)N1CCC[C@H]1[C@H](OC)[C@@H](C)C(=O)N[C@@H](Cc1ccccc1)c1nc(C(=O)NCCc2ccc(N)cc2)cs1)OC)N(C)C(=O)[C@@H](NC(=O)[C@H](C(C)C)N(C)C)C(C)C | 8.96 | – | 9.57 | 0.3 | 8.39 | >30 | Active |
| CC[C@H](C)[C@@H]([C@@H](CC(=O)N1CCC[C@H]1[C@H](OC)[C@@H](C)C(=O)N[C@@H](Cc1ccccc1)c1nc(C(=O)NCCN)cs1)OC)N(C)C(=O)[C@@H](NC(=O)[C@H](C(C)C)N(C)C)C(C)C | < 8.00 | – | < 8.00 | 0.056 | < 7.30 | >30 | Active |
| CC[C@H](C)[C@@H]([C@@H](CC(=O)N1CCC[C@H]1[C@H](OC)[C@@H](C)C(=O)N[C@@H](Cc1ccccc1)c1nc(C(=O)N(C)CCNC)cs1)OC)N(C)C(=O)[C@@H](NC(=O)[C@H](C(C)C)N(C)C)C(C)C | 8.72 | Active | 9.72 | < 0.001 | 7.85 | – | – |
| CC[C@H](C)[C@@H]([C@@H](CC(=O)N1CCC[C@H]1[C@H](OC)[C@@H](C)C(=O)N[C@H](C)[C@@H](O)c1ccccc1)OC)N(C)C(=O)[C@@H](NC(=O)[C@@H](NC)C(C)C)C(C)C (H-[NMeV]V[Dil][Dolaproine]-X1) | 8.89 | – | 9.18 | 0.079 | 8.68 | – | – |
| CCOC(=O)c1csc([C@H](Cc2ccccc2)NC(=O)[C@H](C)[C@@H](OC)[C@@H]2CCCN2C(=O)C[C@@H](OC)[C@H]([C@@H](C)CC)N(C)C(=O)[C@@H](NC(=O)[C@H](C(C)C)N(C)C)C(C)C)n1 | – | Active | 10.62 | 3.2 | – | – | – |
| CC[C@H](C)[C@@H]([C@@H](CC(=O)N1CCC[C@H]1[C@H](OC)[C@@H](C)C(=O)N[C@@H](Cc1ccccc1)c1nc(C(=O)OCCS)cs1)OC)N(C)C(=O)[C@@H](NC(=O)[C@H](C(C)C)N(C)C)C(C)C | 8.16 | Active | 9.89 | 0.005 | 7.85 | – | – |
| CCNC(=O)c1csc([C@H](Cc2ccccc2)NC(=O)[C@H](C)[C@@H](OC)[C@@H]2CCCN2C(=O)C[C@@H](OC)[C@H]([C@@H](C)CC)N(C)C(=O)[C@@H](NC(=O)[C@H](C(C)C)N(C)C)C(C)C)n1 | 9.13 | Active | 9.26 | 1.7 | 8.19 | – | – |
| CC[C@H](C)[C@@H]([C@@H](CC(=O)N1CCC[C@H]1[C@H](OC)[C@@H](C)C(=O)N[C@@H](Cc1ccccc1)c1nc(C(=O)N(C)CCN)cs1)OC)N(C)C(=O)[C@@H](NC(=O)[C@H](C(C)C)N(C)C)C(C)C | 9.09 | Active | 9.25 | 0.072 | 7.92 | – | – |
| CC[C@H](C)[C@@H]([C@@H](CC(=O)N1CCC[C@H]1[C@H](OC)[C@@H](C)C(=O)N[C@@H](Cc1ccccc1)c1nc(C(=O)OCCO)cs1)OC)N(C)C(=O)[C@@H](NC(=O)[C@H](C(C)C)N(C)C)C(C)C | 8.74 | Active | 10.07 | 0.04 | 8.33 | – | – |
| CC[C@H](C)[C@@H]([C@@H](CC(=O)N1CCC[C@H]1[C@H](OC)[C@@H](C)C(=O)N[C@@H](Cc1ccccc1)c1nc(C(=O)N(C)CCO)cs1)OC)N(C)C(=O)[C@@H](NC(=O)[C@H](C(C)C)N(C)C)C(C)C | 8.80 | Active | 8.82 | 0.077 | 8.07 | – | – |
| CC[C@H](C)[C@@H]([C@@H](CC(=O)N1CCC[C@H]1[C@H](OC)[C@@H](C)C(=O)N[C@@H](Cc1ccccc1)c1nc(C(=O)NCCNC)cs1)OC)N(C)C(=O)[C@@H](NC(=O)[C@H](C(C)C)N(C)C)C(C)C | 8.00 | Active | < 8.00 | 0.004 | 7.57 | – | – |
| CC[C@H](C)[C@@H]([C@@H](CC(=O)N1CCC[C@H]1[C@H](OC)[C@@H](C)C(=O)N[C@@H](Cc1ccccc1)c1nc(C(=O)OCCN)cs1)OC)N(C)C(=O)[C@@H](NC(=O)[C@H](C(C)C)N(C)C)C(C)C | 9.08 | Active | 9.07 | 0.007 | 7.54 | – | – |
